From ChEMBL document CHEMBL2062496, “Identification of a sirtuin 3 inhibitor that displays selectivity over sirtuin 1 and 2” (Eur J Med Chem, 2012) come the findings set out here.

Test [1] has as its target T1, NAD-dependent protein deacetylase sirtuin-1 (Homo sapiens) (UniProt Q96EB6).
T1 sequence (whole entry): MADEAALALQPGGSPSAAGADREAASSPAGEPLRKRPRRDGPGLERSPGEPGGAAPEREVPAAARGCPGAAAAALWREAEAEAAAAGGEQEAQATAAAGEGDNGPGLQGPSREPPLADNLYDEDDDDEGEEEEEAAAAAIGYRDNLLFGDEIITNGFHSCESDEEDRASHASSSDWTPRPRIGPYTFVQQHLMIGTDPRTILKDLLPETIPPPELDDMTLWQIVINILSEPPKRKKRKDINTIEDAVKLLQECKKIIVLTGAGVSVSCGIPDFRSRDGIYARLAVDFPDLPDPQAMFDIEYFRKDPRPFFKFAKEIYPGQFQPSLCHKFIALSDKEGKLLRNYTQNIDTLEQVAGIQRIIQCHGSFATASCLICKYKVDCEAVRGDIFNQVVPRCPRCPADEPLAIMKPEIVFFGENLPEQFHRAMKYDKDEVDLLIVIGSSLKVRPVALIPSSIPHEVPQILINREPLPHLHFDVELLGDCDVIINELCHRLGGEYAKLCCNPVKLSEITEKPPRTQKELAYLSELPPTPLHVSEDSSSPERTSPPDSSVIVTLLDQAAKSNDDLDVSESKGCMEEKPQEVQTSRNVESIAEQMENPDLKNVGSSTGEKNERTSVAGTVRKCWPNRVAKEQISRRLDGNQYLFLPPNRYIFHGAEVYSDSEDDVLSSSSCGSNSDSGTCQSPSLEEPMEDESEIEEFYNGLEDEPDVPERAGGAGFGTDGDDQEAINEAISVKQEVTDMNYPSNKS
As to the kind of experiment: Inhibition of human SIRT1 assessed as enzyme activity using Fluor-de-Lys as substrate at 1 mM by fluorometry. Set-up: scale not given: the % may be the effect or the level left. An outline of the steps: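 Commercial Fluor-de-Lys kit, substrate human p53 379–382 peptide (Arg-His-Lys-Lys(Ac)). Human Sirt1 or Sirt2 was incubated with substrate, NAD+ and compound at 1 mM, also tested at 100 µM. Fluorescence scales with Lys382 deacetylation. Activity is expressed relative to control, mean ± S.E.M. of 3–4 replicates.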

Test [2] relates to SK-MEL-28. As to the kind of experiment: Increase in superoxide level in human SK-MEL-28 cells maintained in medium containing GF and glucose at 100 uM after 24 hrs by DHE-based fluorescence ssay. The format is functional, cell-based. An outline of the steps: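 Cells (SK-MEL-28) were kept 24 h in growth medium (DMEM + 10% serum) with or without 100 µM compound; antimycin was the positive control. They were labelled at 37 °C with DHE (10 µmol/L, 1% DMSO) in Locke's containing 5 mmol/L pyruvate for 40 min, stopped on ice and trypsinized. Flow-cytometric MFI of 10,000 cells, corrected for unlabelled autofluorescence; 3–4 separate experiments.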

In test [3] the test system is SK-MEL-28. As to the kind of experiment: Increase in superoxide level in human SK-MEL-28 cells at 100 uM maintained in Locke's solution after 24 hrs by DHE-based fluorescence assay in absence of GF and glucose. It counts as functional, cell-based. Summed up:
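SK-MEL-28 cells held 24 h in Locke's balanced saline without glucose or serum, with or without 100 µM compound; antimycin was the positive control. Cells were PBS-washed and labelled at 37 °C with DHE (10 µmol/L, 1% DMSO) in Locke's containing 5 mmol/L pyruvate for 40 min. They were then iced, trypsinized and read by FACS as MFI of 10,000 cells, autofluorescence-corrected; 3–4 separate experiments.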

Another test deals with SNB-75. As to the kind of experiment: Growth of human SNB75 cells assessed as cell growth at 10 uM after 48 hrs by MTT assay. The conditions noted are these: SNB-75, 48 h.
A further test concerns CCRF-CEM. In words: Growth of human CCRF-CEM cells assessed as cell growth at 10 uM after 48 hrs by MTT assay. A general note: Tetrazolium assays rely on reduction of a dye to a coloured formazan, in cell work by metabolically active cells.
In the next test the test system is A549. In words: Growth of human A549/ATCC cells assessed as cell growth at 10 uM after 48 hrs by MTT assay. Conditions: A549, 48 h.
The subject of a further test is A498. As to the kind of experiment: Growth inhibition of human A498 cells assessed as cell growth at 10 uM after 48 hrs by MTT assay; values are per cent of control. The conditions noted are these: A498, 48 h.
Another test relates to HCT-15. As to the kind of experiment: Growth inhibition of human HCT15 cells assessed as cell growth at 10 uM after 48 hrs by MTT assay; values are per cent of control. The conditions noted are these: HCT-15, 48 h.
The next test concerns HT-29. As to the kind of experiment: Growth inhibition of human HT-29 cells assessed as cell growth at 10 uM after 48 hrs by MTT assay; values are per cent of control. Conditions: HT-29, 48 h.
The next test deals with SW-620. In words: Growth inhibition of human SW620 cells assessed as cell growth at 10 uM after 48 hrs by MTT assay; values are per cent of control. The conditions noted are these: SW-620, 48 h.
A further test relates to SNB-19. As to the kind of experiment: Growth inhibition of human SNB19 cells assessed as cell growth at 10 uM after 48 hrs by MTT assay; values are per cent of control. Conditions: SNB-19, 48 h.
A further test concerns SN12C. As to the kind of experiment: Growth inhibition of human SN12C cells assessed as cell growth at 10 uM after 48 hrs by MTT assay; values are per cent of control.
The next test concerns HCT-116. In words: Growth inhibition of human HCT116 cells assessed as cell growth at 10 uM after 48 hrs by MTT assay; values are per cent of control. The conditions noted are these: HCT-116, 48 h.
Another test concerns NCI-H23. In words: Growth inhibition of human NCI-H23 cells assessed as cell growth at 10 uM after 48 hrs by MTT assay; values are per cent of control. The conditions noted are these: NCI-H23, 48 h.
The test system of another test is LOX IMVI. In words: Growth inhibition of human LOXIMVI cells assessed as cell growth at 10 uM after 48 hrs by MTT assay; values are per cent of control.
In test [4] the test system is SK-MEL-28. In words: Growth inhibition of human SK-MEL-28 cells assessed as cell growth at 10 uM after 48 hrs by MTT assay; values are per cent of control. The conditions noted are these: SK-MEL-28, 48 h.
The test system of the next test is MDA-MB-435. In words: Growth inhibition of human MDA-MB-435 cells assessed as cell growth at 10 uM after 48 hrs by MTT assay; values are per cent of control. The conditions noted are these: MDA-MB-435, 48 h.
For a further test, the system named is MDA-MB-231. In words: Growth inhibition of human MDA-MB-231 cells assessed as cell growth at 10 uM after 48 hrs by MTT assay; values are per cent of control. Conditions: MDA-MB-231, 48 h.

Activity calls are given as the source filed them. No cut-off for these calls is given here.

For `c1cncc(-c2cnn[nH]2)c1`, in [1], the Activity amounted to 88%. Moreover, the result in the test with SK-MEL-28 [2] and in the test with SK-MEL-28 [3] was Active. Also, the growth, % of control at 10 µM in the test with SNB-75 came out at 93%; with CCRF-CEM it was 24.8%; in the test with A549, 101%; in the test on A498, 105%; in the test on HCT-15, 69.2%; in the test on HT-29, 39.9%. Further, the growth, % of control at 10 µM in the test on SW-620 worked out at 106%; with SNB-19, 102%; in the test on SN12C, 102%; with HCT-116 it was 82.4%; with NCI-H23, 89.6%; with LOX IMVI, 102%. Also, the growth, % of control at 10 µM with SK-MEL-28 [4] was 106%; in the test with MDA-MB-435, 56%; with MDA-MB-231, 103%.
